Hits are enriched below; roughly 2.7% of the tested compounds scored in any of these assays.
PAFAH2 FP inh = inhibitors of human PAFAH2; 0.99% of 340,000 active; inhibition, % at 3.39 µM; recombinant PAFAH2, FP-rhodamine activity probe, fluorescence polarization; Q99487; AID 492956;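 active = inhibition above the mean over all tested compounds plus 3 SD, cut at about 30% in these data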;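 also: inhibitors block probe labeling of enzyme so polarization drops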
ARFGAP1 inhibitor = inhibits rat ARF GTPase activating protein 1; Arfgap1-stimulated ARF1 GTP hydrolysis, GDP FP detection; Q62848; inhibition, % at 16.5 µM; 0.26% of 360,000 active;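 active = inhibition above a per-plate limit, mean inhibition of low control wells plus 3 SD, cut at about 25% in these data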
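system = rat Arfgap1 catalytic domain, aa 1-136 | technique = FP, GDP Alexa 633 tracer displaced from anti-GDP antibody, 620/688 nm | compound = one concentration, 16.5 µM, DMSO 1.26% | medium = HEPES-based buffer, pH 7.5 | timing = compound-enzyme preincubation 20 min, reaction 120 min, detection 60 min, 25 °C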
PAFAH1B3 FP inh = PAFAH1B3 (human) inhibition | recombinant PAFAH1B3, FP-rhodamine probe, fluorescence polarization | Q15102 | 0.28% of 340,000 active | inhibition, % at 3.39 µM | AID 492972;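 active = inhibition above the screen-wide average of all tested compounds plus 3 SD, cut at about 25% in these data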
PAFAH1B2 inh = blocks human PAF acetylhydrolase 1b catalytic subunit 2; recombinant PAFAH1B2, FP-rhodamine activity probe, fluorescence polarization; inhibition, % at 3.39 µM; 1.2% of 340,000 active; AID 492953;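 active = inhibition above the mean of all tested compounds plus 3 SD, cut at about 24% in these data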
ASAP1 inh = inhibitors of human ASAP1 ArfGAP activity | ASAP1-stimulated ARF1 GTP hydrolysis, GDP FP detection | Q9ULH1 | inhibition, % at 16.5 µM | 0.19% of 360,000 active; in the data active = inhibition above about 25%
pPAFAH FP inh = inhibitors of human plasma PAF acetylhydrolase (pPAFAH) | 1.5% of 330,000 active | inhibition, % at 3.39 µM | Q13093 | AID 463082 | recombinant pPAFAH, FP-rhodamine probe fluorescence polarization;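 active = inhibition above the mean inhibition across the screen plus 3 SD, cut at about 25% in these data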;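 also: inhibitors block binding of the rhodamine activity-based probe so polarization drops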
Target sequence (Q13093 whole entry, looked up): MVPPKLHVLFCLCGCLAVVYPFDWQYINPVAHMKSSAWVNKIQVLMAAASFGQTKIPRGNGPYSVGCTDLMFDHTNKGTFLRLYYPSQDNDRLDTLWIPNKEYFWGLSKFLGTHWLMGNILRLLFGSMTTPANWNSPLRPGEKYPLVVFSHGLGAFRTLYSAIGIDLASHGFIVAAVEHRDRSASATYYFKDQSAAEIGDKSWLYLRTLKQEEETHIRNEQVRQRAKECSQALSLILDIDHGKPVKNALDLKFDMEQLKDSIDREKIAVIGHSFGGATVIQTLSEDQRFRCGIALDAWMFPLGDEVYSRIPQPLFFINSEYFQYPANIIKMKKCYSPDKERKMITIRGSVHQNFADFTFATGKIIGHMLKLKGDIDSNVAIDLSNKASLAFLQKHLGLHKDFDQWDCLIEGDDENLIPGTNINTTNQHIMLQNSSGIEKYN
Of the large screens only hits and unclear results are named; the others gave an inactive call.

Cc1cccc(OCC(=O)Nc2ccc(N3CCCC3)cc2)c1C	pPAFAH FP inh 30
CCN(CC)c1ccc(C(=O)n2cnc3ccccc32)cc1	pPAFAH FP inh 30
COc1ccc(N=CC2=C(Nc3ccc(OC)cc3)c3c(C)nn(-c4ccccn4)c3CC2)cc1	pPAFAH FP inh 54 (no result: PAFAH2 FP inh, ARFGAP1 inhibitor, PAFAH1B3 FP inh, PAFAH1B2 inh, ASAP1 inh)
CCOC(=O)Cc1cc(=O)n2[nH]cc(-c3ccc(Cl)cc3)c2n1	pPAFAH FP inh 32
Cc1ccc(C)c(C(=O)CCC(=O)OCn2nnc3ccccc3c2=O)c1	none
CS(=O)(=O)c1ccc(Cl)c(NC(=O)COC(=O)c2cccc(C#N)c2)c1	none
CCOc1ccc(N2C(=O)CS/C2=C(\C(Cl)=C(Cl)Cl)[N+](=O)[O-])cc1	pPAFAH FP inh 28 (no result: ARFGAP1 inhibitor, ASAP1 inh)
CCN(C[C@H]1N[C@@](C)(C(=O)OC)[C@H]2C(=O)N(Cc3ccccc3)C(=O)[C@@H]12)C(=O)Nc1ccc(F)cc1	none
CC(=O)Nc1cc(OC(C)=O)c2nonc2c1OC(C)=O	PAFAH1B3 FP inh 68, PAFAH1B2 inh 34
CCc1ccc(-c2nnn(CC(=O)N(C3CCCC3)C3CCS(=O)(=O)C3)n2)cc1 (stereo not drawn)	none
CC[C@H](C)/C=C(C)/C=C/C(=O)Cc1cc(O)c(C)c(O)c1C=O	pPAFAH FP inh 32
OC1c2cc(Cl)cc(Cl)c2N=C2CCCN21 (stereo not drawn)	none (no result: PAFAH2 FP inh, PAFAH1B3 FP inh, PAFAH1B2 inh, pPAFAH FP inh)
Cc1c(C(=O)NNC(=S)Nc2ccc(S(N)(=O)=O)cc2)oc2ccccc12	pPAFAH FP inh 28
C=CCC[C@H](CCCCC)OC(=O)/C=C/[C@@H](O)[C@H](O)C[C@@H](O)CC=C	none (no result: PAFAH2 FP inh, PAFAH1B3 FP inh, PAFAH1B2 inh, pPAFAH FP inh)
COC(=O)C1=C(C)N(Cc2ccc(C(F)(F)F)cc2)C(=NCc2ccccc2C(F)(F)F)NC1c1cccc(Cl)c1 (stereo not drawn)	none (no result: PAFAH2 FP inh, PAFAH1B3 FP inh, PAFAH1B2 inh, pPAFAH FP inh)
Cc1ccccc1-n1c(C)cc(/C=N/Nc2ccc([N+](=O)[O-])cn2)c1C	none
CCCCC[C@@H]1C=C(C(=O)O)[C@H](c2ccc(Cl)c(Cl)c2)N1S(=O)(=O)c1ccc(C)cc1	PAFAH1B2 inh 29
O=C(CCCN1C(=O)/C(=C\c2ccccc2)SC1=S)Nc1cccc(C(=O)O)c1	none
O=C(O)c1ccc(CNC(=O)C23CC4CC(CC(C4)C2)C3)cc1	PAFAH1B2 inh 29
COc1ccccc1NS(=O)(=O)c1cccc(-n2c(O)c(C=Nc3ccccc3C(=O)O)c3ccccc3c2=O)c1	PAFAH2 FP inh 83, pPAFAH FP inh 30
Cc1ccn2c(=O)nc(SCC(=O)N3CCC(C)CC3)nc2c1	pPAFAH FP inh 26
O=C(CC1SC(=O)N(c2ccccc2)C1=O)Nc1ccc(Br)cc1 (stereo not drawn)	pPAFAH FP inh 32 (no result: PAFAH2 FP inh, PAFAH1B3 FP inh, PAFAH1B2 inh)
CC(C)(C)NC(=O)C12CC3CC(CC(Cl)(C3)C1)C2	none
CC12CCC(C/C1=N\N=C1\NC(=O)/C(=C\c3cccc(Br)c3)S1)C2(C)C (stereo not drawn)	pPAFAH FP inh 27
CC(C)(C)S(=O)N1C[C@@H]2CC(=O)C(c3ccccc3)=C2[C@H]1CCO (stereo partly drawn)	none (no result: PAFAH2 FP inh, PAFAH1B3 FP inh, PAFAH1B2 inh, pPAFAH FP inh)
COc1cccc(CNC(=O)[C@H]2CCCN2C(=O)[C@H]2CCCN2C(=O)c2ccc(F)c(C(F)(F)F)c2)c1	none (no result: PAFAH2 FP inh, PAFAH1B3 FP inh, PAFAH1B2 inh, pPAFAH FP inh)
COC(=O)C1=C(C)N(Cc2cccc(C(F)(F)F)c2)C(=NCC2CC2)NC1c1cccc(C(F)(F)F)c1 (stereo not drawn)	none (no result: PAFAH2 FP inh, PAFAH1B3 FP inh, PAFAH1B2 inh, pPAFAH FP inh)
Cc1cnc(CN(C)C(=O)c2ccc3oc(Cc4ccccc4)nc3c2)[nH]1	none
CC(C)n1c(=O)c2ccccc2n1Cc1cn(-c2ccccc2)nn1	none (no result: PAFAH2 FP inh, PAFAH1B3 FP inh, PAFAH1B2 inh, pPAFAH FP inh)
CN(C)C(=O)NC1CCCCCCCCCCC1	PAFAH1B2 inh 36
CC(=O)N1CCCc2cc(S(=O)(=O)N3CCCC(C(=O)Nc4cccc(C)c4)C3)ccc21 (stereo not drawn)	pPAFAH FP inh 33
O=C(COC(=O)c1cc[n+]([O-])cc1)Nc1ccccc1Cl	none
CCc1nc2ccc(C(=O)NCCc3ccccn3)cn2c1N(C)CCC(C)C	none (no result: PAFAH2 FP inh, PAFAH1B3 FP inh, PAFAH1B2 inh, pPAFAH FP inh)
CCCCC(=O)NC(c1ccc(N(CC)CC)cc1)c1ccc2cccnc2c1O (stereo not drawn)	pPAFAH FP inh 26
NC(=O)CSc1nc2scc(-c3ccco3)c2c(=O)n1-c1ccccc1	pPAFAH FP inh 28
COc1c(O)cc2oc(-c3ccc(O)cc3)cc(=O)c2c1O	none
